Results taken from ChEMBL document CHEMBL1130270, “Design of [R-(Z)]-(+)-alpha-(methoxyimino)-1-azabicyclo[2.2.2]octane-3-acetonitri le (SB 202026), a functionally selective azabicyclic muscarinic M1 agonist incorporating the N-methoxy imidoyl nitrile group as a novel ester bioisostere” (J Med Chem, 1997).

How the values were obtained:
[1] = target: Muscarinic acetylcholine receptor; test: In vitro affinity evaluated using [3H]- oxotremorine as radioligand in rat cerebral cortex for muscarinic acetylcholine receptor; format: tissue-based
[2] = target: Muscarinic acetylcholine receptor; test: In vitro affinity evaluated using [3H]- quinuclidinyl benzilate as radioligand in rat cerebral cortex for muscarinic acetylcholine receptor; format: tissue-based
Rattus norvegicus [3] = organism: Rattus norvegicus; test: Dose producing […] rhythmic slow wave activity in rat
Mus musculus [4] = test: Tremorigenic effects were assessed in mice after subcutaneous administration of the compound; format: functional; settings: sc
In short: (§1)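 Male CD1 mice (25-35 g), dosed sc. Tremor scored subjectively: 0 absent, 1 mild, 2 moderate, 3 severe.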

Mus musculus [5] = organism: Mus musculus; test: Extrapyramidal effects was assessed from the dose producing tremors; format: functional; in short: as §1
[6] = target: T1, Muscarinic acetylcholine receptor M2 (Homo sapiens, UniProt P08172); test: In vitro affinity is evaluated, using quinuclidynyl benzylate (QNB) as radioligand in human cloned Muscarinic acetylcholine receptor M2
T1 sequence (P08172 whole entry): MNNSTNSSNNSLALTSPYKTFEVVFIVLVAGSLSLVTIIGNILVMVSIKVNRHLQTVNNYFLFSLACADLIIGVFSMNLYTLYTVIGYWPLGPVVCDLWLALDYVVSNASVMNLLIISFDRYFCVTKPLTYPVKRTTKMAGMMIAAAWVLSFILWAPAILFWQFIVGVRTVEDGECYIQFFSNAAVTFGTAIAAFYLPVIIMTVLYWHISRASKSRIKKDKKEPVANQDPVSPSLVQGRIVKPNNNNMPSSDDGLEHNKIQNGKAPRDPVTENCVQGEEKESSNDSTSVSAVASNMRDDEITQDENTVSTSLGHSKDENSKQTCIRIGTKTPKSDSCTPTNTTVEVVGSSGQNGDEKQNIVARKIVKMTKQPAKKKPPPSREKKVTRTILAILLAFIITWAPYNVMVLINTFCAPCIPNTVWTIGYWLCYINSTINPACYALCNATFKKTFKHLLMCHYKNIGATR

[7] = target: T2, Muscarinic acetylcholine receptor M4 (Homo sapiens, UniProt P08173); test: In vitro affinity is evaluated, using quinuclidynyl benzylate (QNB) as radioligand in human cloned Muscarinic acetylcholine receptor M4
T2 sequence (P08173 whole entry): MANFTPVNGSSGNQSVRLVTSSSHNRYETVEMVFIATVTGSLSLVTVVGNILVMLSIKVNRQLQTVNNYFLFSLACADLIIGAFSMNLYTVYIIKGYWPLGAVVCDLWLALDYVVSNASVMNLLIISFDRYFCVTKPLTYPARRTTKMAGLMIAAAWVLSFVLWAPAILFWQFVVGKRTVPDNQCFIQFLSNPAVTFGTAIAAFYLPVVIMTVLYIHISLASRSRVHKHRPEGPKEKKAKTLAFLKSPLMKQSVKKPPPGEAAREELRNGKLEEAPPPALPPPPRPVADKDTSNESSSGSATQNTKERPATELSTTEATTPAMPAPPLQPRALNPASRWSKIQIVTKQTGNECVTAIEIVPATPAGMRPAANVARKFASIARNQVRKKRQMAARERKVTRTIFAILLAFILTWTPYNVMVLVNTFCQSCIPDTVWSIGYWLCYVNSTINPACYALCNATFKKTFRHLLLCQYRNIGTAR

[8] = target: T3, Muscarinic acetylcholine receptor M3 (Homo sapiens, UniProt P20309); test: In vitro affinity is evaluated, using quinuclidynyl benzylate (QNB) as radioligand in human cloned Muscarinic acetylcholine receptor M3
[9] = target: T4, Muscarinic acetylcholine receptor M1 (Homo sapiens, UniProt P11229); test: In vitro affinity against human Muscarinic acetylcholine receptor M1 using quinuclidynyl benzylate (QNB)
T4 sequence (P11229 whole entry): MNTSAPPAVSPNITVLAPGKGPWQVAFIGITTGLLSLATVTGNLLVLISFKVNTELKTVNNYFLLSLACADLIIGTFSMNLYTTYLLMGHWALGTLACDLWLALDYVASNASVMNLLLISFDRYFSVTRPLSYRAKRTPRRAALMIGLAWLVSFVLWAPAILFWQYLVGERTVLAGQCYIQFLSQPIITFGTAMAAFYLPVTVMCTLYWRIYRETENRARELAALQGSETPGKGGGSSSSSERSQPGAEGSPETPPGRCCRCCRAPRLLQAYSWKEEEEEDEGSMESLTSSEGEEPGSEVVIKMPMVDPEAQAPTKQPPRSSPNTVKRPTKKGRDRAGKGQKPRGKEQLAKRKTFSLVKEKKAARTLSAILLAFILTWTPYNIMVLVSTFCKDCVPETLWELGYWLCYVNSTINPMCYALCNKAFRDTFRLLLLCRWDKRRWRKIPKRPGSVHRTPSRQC

[10] = Ratio of 50% fall in heart rate to that of in blood pressure in anesthetized rats; format: functional
Rattus norvegicus [11] = test: Dose producing […] rhythmic slow wave activity in anesthetized rats; format: functional
[12] = Ratio of 50% fall in heart rate to that of […] slow wave activity in anesthetized rats; format: functional
In short: (§2)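 Same anaesthetized-rat dosing as above. Ratio of iv dose giving a transient 50% fall in BP (or HR) to the iv dose giving an arecoline-equivalent (0.32 mg/kg) change in hippocampal theta power.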

[13] = Distribution coefficient is the ratio of concentration in lipid phase to the concentration of compound in aqueous phase.; format: physicochemical
In short: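 Calculated for pH 7.3, not measured. D is the concentration of compound in the lipid phase divided by the concentration of all species in the aqueous phase.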

[14] = Dissociation constant is the negative logarithm of the equilibrium coefficient of the neutral and charged forms of the compound; format: physicochemical
[15] = Ratio of 50% fall blood pressure to that of rhythmic slow wave activity in anesthetized rats; format: functional; in short: as §2
[16] = Partition coefficient is determined in octanol/buffer solution at pH 12; format: physicochemical
Rattus norvegicus [17] = test: Dose producing 50% fall in blood pressure in anesthetized rats; format: functional
In short: (§3)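 Male Hooded Lister rats (300-380 g) under urethane anaesthesia, 37 °C. Increasing iv doses via femoral vein at 45 min intervals. BP recorded from carotid artery; HR derived from the BP signal. Peak effect within 1 min, expressed as % of predose. Value is the dose giving a transient 50% fall in mean BP or HR; 95% confidence limits.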

Rattus norvegicus [18] = test: Dose producing 50% fall in heart rate in anesthetized rats; format: functional; in short: as §3
[19] = target: T2, Muscarinic acetylcholine receptor M4; test: In vitro affinity is evaluated, using quinuclidynyl benzylate (QNB) radioligand in human cloned Muscarinic acetylcholine receptor M4
In short: (§4)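 Membranes from CHO cells transfected with human m2, m3 or m4 receptors, prepared in 50 mM Tris (pH 7.4 at 37 °C). Displacement of 0.1 nM [3H]QNB; nonspecific binding defined with atropine sulfate. Incubated to equilibrium at 37 °C, ended by rapid vacuum filtration.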

[20] = target: T1, Muscarinic acetylcholine receptor M2; test: In vitro affinity is evaluated, using quinuclidinyl benzilate (QNB) as radioligand in human cloned Muscarinic acetylcholine receptor M2; in short: as §4
[21] = target: T3, Muscarinic acetylcholine receptor M3; test: In vitro affinity is evaluated, using quinuclidynyl benzylate (QNB)radioligand in human cloned Muscarinic acetylcholine receptor M3; in short: as §4
[22] = Ratio of 50% fall in blood pressure to that of rhythmic slow wave activity in anesthetized rats; format: functional; in short: as §2
[23] = Ratio of IC50 QNB to that of OXO-M was determined; format: functional
In short: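 Rat cerebral cortex binding: IC50 for displacement of the antagonist [3H]QNB divided by IC50 for displacement of the agonist [3H]oxotremorine-M, used as an efficacy index.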

Rattus norvegicus [24] = test: Dose producing 50 % fall in heart rate in anesthetized rats; format: functional; in short: as §3
Rattus norvegicus [25] = test: Extrapyramidal effects was assessed from the dose producing tremors in anesthetized rats
Rattus norvegicus [26] = test: Dose producing 50 % fall in mean blood pressure in anesthetized rats; format: functional; in short: as §3
Rattus norvegicus [27] = organism: Rattus norvegicus; test: Dose inducing hippocampal rhythmic slow wave activity; format: functional, Hippocampus
In short: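 Male Hooded Lister rats (300-380 g) under urethane anaesthesia, pretreated with atropine methyl nitrate 0.1 mg/kg iv. Dosing iv via femoral vein, saline vehicle. Bipolar electrode in right hippocampal CA1; EEG sampled at 128 Hz. Read-out is change in mean theta power (3–7 Hz).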

T3 sequence (P20309 whole entry): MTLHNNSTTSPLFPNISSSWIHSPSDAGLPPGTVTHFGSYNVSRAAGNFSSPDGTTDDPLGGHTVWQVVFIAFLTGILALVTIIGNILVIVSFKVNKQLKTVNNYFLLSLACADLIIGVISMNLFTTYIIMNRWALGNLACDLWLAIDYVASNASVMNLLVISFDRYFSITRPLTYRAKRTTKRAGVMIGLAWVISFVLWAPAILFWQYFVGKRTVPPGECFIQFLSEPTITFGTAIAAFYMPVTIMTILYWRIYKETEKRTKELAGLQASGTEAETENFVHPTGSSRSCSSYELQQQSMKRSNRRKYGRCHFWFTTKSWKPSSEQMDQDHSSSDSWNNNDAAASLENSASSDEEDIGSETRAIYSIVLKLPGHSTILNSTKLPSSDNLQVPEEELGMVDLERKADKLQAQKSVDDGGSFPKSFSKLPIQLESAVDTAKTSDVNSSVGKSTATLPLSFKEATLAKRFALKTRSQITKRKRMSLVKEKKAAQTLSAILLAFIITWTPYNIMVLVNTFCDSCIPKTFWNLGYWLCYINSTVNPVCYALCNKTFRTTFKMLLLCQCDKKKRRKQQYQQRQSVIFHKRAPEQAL

Row | Compound | IC50 [1] [µM] | IC50 [2] [µM] | ED Arec (Rattus norvegicus [11]) [mg/kg] | Ratio [12] | Ratio [15] | ED50 (Rattus norvegicus [17]) [mg/kg] | ED50 (Rattus norvegicus [18]) [mg/kg] | other results
1 | CO/N=C(\Br)[C@@H]1CN2CC[C@H]1C2 | 0.17 | 2.3 |  |  |  |  |  | 
2 | CO/N=C(\Cl)[C@@H]1CN2CC[C@H]1C2 | 0.1 | 8.88 |  |  |  |  |  | 
3 | O=C1CCCN1CC#CCN1CCCC1 [OXOTREMORINE] |  |  |  |  |  |  |  | ED Arec (Rattus norvegicus [3]): 0.023 mg/kg; ED50 (Mus musculus [4]): 0.07 mg/kg; Activity (Mus musculus [5]): 3
4 | CO/N=C/[C@H]1CN2CC[C@H]1C2 |  |  |  |  |  |  |  | IC50 [6]: 0.22 µM; IC50 [7]: 1.1 µM; IC50 [8]: 2.2 µM; IC50 [9]: 10 µM; Ratio [10]: 1.5
5 | C#CCO/N=C/[C@H]1CN2CC[C@H]1C2 |  |  |  |  |  |  |  | Ratio [10]: 3.7
6 | CO/N=C(/C)C12CCCN(CC1)C2 (centres undefined) | 0.046 | 3.4 | 0.068 | 0.6 | 1 | 0.068 | 0.042 | logD [13]: -1.13; pKa [14]: 10.1; logD [16]: 1.65
7 | CO/N=C(\C#N)[C@H]1CN2CC[C@H]1C2 | 0.023 | 2.3 | 0.0032 | 2.8 | 4.7 | 0.015 | 0.009 | IC50 [6]: 0.61 µM; IC50 [7]: 0.8 µM; IC50 [8]: 0.38 µM; IC50 [9]: 1.18 µM
8 | CC#CCO/N=C/[C@H]1CN2CC[C@H]1C2 | 0.115 | 2.9 |  |  |  |  |  | 
9 | CO/N=C(\Cl)C12CCCN(CC1)C2 (centres undefined) |  |  | 0.032 | 8.3 | 10 |  | 0.24 | logD [16]: 2.12
10 | CO/N=C(/C#N)C1CN2CCC1CC2 (centres undefined) | 0.24 | 1.3 |  |  |  |  |  | 
11 | CO/N=C(\C#N)C12CCCN(CC1)C2 (centres undefined) |  |  |  | 2 | 4 |  | 0.01 | IC50 [19]: 0.049 µM; IC50 [20]: 0.031 µM; IC50 [21]: 0.028 µM; logD [16]: 1.49; IC50 [9]: 0.099 µM
12 | CCO/N=C/[C@H]1CN2CC[C@H]1C2 |  |  |  |  |  |  |  | Ratio [22]: >7.8; Ratio [23]: 23; ED50 (Rattus norvegicus [24]): > 1.8 mg/kg; Ratio [10]: >7.8
13 | CO/N=C(\F)[C@H]1CN2CC[C@H]1C2 | 0.0085 |  |  |  |  |  |  | 
14 | C=CCO/N=C/[C@H]1CN2CC[C@H]1C2 | 0.25 | 9.7 |  |  |  |  |  | 
15 | CO/N=C(\F)C12CCCN(CC1)C2 (centres undefined) |  |  |  | 2 |  |  | 0.024 | logD [16]: 1.01
16 | CO/N=C(\C#N)C12CCN(CC1)C2 |  |  | 0.0056 | 0.79 | 1.8 | 0.01 | 0.0044 | IC50 [6]: 0.24 µM; IC50 [7]: 0.495 µM; IC50 [8]: 0.3 µM; IC50 [9]: 1.65 µM
17 | CO/N=C(\C#N)[C@@H]1CN2CC[C@H]1C2 | 0.021 | 3.175 | 0.005 | 4.2 | 4.8 | 0.024 | 0.021 | IC50 [6]: 0.7 µM; IC50 [7]: 0.975 µM; IC50 [8]: 1.2 µM; IC50 [9]: 1.5 µM
18 | CCN1C(=O)CC2(CCN(C)CC2)C1=O |  |  |  |  |  |  |  | ED Arec (Rattus norvegicus [3]): 0.35 mg/kg; ED50 (Mus musculus [4]): 3.8 mg/kg; Activity (Mus musculus [5]): 8.6
19 | CO/N=C(\C#N)[C@@H]1CN2CCC1CC2 | 0.14 | 1.13 | >1 |  |  | > 1 | > 1 | 
20 | CO/N=C(\C#N)[C@H]1CN2CCC1CC2 [SABCOMELINE] | 0.014 | 0.31 |  | >18.8 | >18.8 |  |  | IC50 [6]: 0.18 µM; ED50 (Rattus norvegicus [25]): 0.12 mg/kg; IC50 [7]: 0.09 µM; ED50 (Mus musculus [4]): > 10 mg/kg; IC50 [8]: 0.06 µM; ED50 (Rattus norvegicus [24]): > 0.32 mg/kg; IC50 [9]: 0.17 µM; ED50 (Rattus norvegicus [26]): > 0.32 mg/kg; ED Arec (Rattus norvegicus [27]): 0.017 mg/kg
21 | COC(=O)C1=CCCN(C)C1 [ARECOLINE] |  |  | 0.32 |  |  | 0.022 | 0.024 | 
22 | CO/N=C(\C#N)C1CN2CCC1CC2 (centres undefined) |  |  |  | >10.9 | >10.9 |  | > 0.56 | logD [16]: 1.56
23 | CO/N=C(\C)C1CN2CCC1CC2 (centres undefined) |  |  |  | >1 | >1 | > 0.32 | > 0.32 | logD [16]: 1.88
